Data reported in ChEMBL document CHEMBL5705897, “Characterization of WZ4003 and HTH-01-015 as selective inhibitors of the LKB1-tumour-suppressor-activated NUAK kinases” (Biochem J, 2014).
Activity calls are given as the source filed them. No cut-off for these calls is given here.

Tests used:
[1] = biological target: Protein kinase C alpha type (Homo sapiens) (UniProt P17252); experiment: Inhibition of recombinant human N-terminal His6-tagged PKCalpha (1 to 672 residues) expressed in baculovirus infected Sf21 cells assessed as remaining activity at 1 uM using Histone H1 as substrate incubated for 30 mins in presence of [gamma-33P]ATP by filter binding method relative to control
How it was run: (§1)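 Screened at the International Centre for Protein Kinase Profiling against a 140-kinase panel, with inhibitor at 0.1 or 1 μM; activity expressed as percentage of DMSO control reactions, mean of triplicate reactions.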

[2] = biological target: Serine/threonine-protein kinase PLK1 (Homo sapiens) (UniProt P53350); experiment: (§2) Inhibition of recombinant human N-terminal His6-tagged PLK1 (1 to 603 residues) expressed in baculovirus infected Sf21 cells assessed as remaining activity at 1 uM using ISDELMDATFADQEAKKK as substrate incubated for 30 mins in presence of [gamma-33P]ATP by filter binding method relative to control; how it was run: as §1
Sequence of Serine/threonine-protein kinase PLK1 (Homo sapiens) (P53350 whole entry, the tested form may be a part): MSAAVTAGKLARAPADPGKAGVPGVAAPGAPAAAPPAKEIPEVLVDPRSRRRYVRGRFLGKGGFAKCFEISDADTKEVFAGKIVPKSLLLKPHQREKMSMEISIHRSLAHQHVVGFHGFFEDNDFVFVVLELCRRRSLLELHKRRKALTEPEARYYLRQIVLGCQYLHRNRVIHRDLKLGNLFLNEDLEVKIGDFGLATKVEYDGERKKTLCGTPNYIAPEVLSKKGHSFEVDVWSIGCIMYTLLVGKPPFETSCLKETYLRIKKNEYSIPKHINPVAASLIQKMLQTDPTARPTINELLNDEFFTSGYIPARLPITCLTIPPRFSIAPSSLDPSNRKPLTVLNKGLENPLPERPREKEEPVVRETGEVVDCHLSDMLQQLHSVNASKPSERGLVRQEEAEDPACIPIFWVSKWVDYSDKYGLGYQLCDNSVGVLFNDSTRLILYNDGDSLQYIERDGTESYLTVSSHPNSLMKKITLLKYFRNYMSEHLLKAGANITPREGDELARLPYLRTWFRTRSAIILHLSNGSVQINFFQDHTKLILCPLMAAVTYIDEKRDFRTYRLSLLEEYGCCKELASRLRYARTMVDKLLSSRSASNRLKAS

[3] = biological target: Serine/threonine-protein kinase TBK1 (Homo sapiens) (UniProt Q9UHD2); experiment: as §2, with “GST-tagged TBK1” for “His6-tagged PLK1”, “729” for “603”, “KKKKERLLDDRHDSGLDSMKDEE” for “ISDELMDATFADQEAKKK”; how it was run: as §1
MEF = experiment: Inhibition of NUAK1 in NUAK1+/+ MEF cells assessed as reduction in MYPT1 phosphorylation at Ser445 residues at 10 uM after 16 hrs by immunoblot analysis; type: cell-based; conditions: Mus musculus
How it was run: (§3)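 U2OS cells or NUAK1+/+ MEFs treated with or without 10 μM inhibitor for 16 h, then 20 min in EDTA-PBS dissociation buffer with 10 μM inhibitor or DMSO; detached by tapping and 70 g 3 min spin, lysed immediately and immunoblotted for MYPT1 p-Ser445; three separate experiments.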

[4] = biological target: Mitogen-activated protein kinase kinase kinase kinase 2 (Homo sapiens) (UniProt Q12851); experiment: Inhibition of recombinant human N-terminal His6-tagged GCK (2 to 812 residues) expressed in baculovirus infected Sf21 cells assessed as remaining activity at 1 uM using MBP as substrate incubated for 30 mins in presence of [gamma-33P]ATP by filter binding method relative to control; how it was run: as §1
Sequence of Mitogen-activated protein kinase kinase kinase kinase 2 (Homo sapiens) (Q12851 whole entry, the tested form may be a part): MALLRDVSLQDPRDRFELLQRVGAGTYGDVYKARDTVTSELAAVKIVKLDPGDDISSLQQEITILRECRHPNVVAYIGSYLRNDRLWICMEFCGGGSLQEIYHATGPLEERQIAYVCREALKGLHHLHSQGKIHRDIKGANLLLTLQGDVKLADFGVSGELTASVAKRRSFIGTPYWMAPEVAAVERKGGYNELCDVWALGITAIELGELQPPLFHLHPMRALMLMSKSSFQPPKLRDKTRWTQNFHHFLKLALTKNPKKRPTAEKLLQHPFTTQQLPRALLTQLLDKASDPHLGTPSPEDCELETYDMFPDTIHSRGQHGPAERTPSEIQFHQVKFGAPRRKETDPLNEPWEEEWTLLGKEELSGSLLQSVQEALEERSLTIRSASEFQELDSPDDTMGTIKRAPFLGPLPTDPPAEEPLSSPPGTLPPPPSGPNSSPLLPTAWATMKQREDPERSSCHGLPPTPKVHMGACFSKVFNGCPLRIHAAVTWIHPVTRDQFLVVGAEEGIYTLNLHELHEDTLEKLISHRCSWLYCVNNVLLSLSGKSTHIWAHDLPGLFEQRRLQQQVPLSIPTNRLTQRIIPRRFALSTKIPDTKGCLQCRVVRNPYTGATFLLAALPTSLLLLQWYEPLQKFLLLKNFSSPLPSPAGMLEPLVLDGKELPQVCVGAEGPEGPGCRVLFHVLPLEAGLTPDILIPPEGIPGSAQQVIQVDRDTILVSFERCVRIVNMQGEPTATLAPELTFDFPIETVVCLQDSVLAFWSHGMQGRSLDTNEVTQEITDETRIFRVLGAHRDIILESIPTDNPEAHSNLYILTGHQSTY

[5] = biological target: Serine/threonine-protein kinase BRSK2 (Homo sapiens) (UniProt Q8IWQ3); experiment: Inhibition of recombinant human N-terminal His6-tagged BRSK2 (2 to 674 residues) expressed in baculovirus infected Sf21 cells assessed as remaining activity at 1 uM using KKLNRTLSFAEPG as substrate incubated for 30 mins in presence of [gamma-33P]ATP by filter binding method relative to control; how it was run: as §1
Sequence of Serine/threonine-protein kinase BRSK2 (Homo sapiens) (Q8IWQ3 whole entry, the tested form may be a part): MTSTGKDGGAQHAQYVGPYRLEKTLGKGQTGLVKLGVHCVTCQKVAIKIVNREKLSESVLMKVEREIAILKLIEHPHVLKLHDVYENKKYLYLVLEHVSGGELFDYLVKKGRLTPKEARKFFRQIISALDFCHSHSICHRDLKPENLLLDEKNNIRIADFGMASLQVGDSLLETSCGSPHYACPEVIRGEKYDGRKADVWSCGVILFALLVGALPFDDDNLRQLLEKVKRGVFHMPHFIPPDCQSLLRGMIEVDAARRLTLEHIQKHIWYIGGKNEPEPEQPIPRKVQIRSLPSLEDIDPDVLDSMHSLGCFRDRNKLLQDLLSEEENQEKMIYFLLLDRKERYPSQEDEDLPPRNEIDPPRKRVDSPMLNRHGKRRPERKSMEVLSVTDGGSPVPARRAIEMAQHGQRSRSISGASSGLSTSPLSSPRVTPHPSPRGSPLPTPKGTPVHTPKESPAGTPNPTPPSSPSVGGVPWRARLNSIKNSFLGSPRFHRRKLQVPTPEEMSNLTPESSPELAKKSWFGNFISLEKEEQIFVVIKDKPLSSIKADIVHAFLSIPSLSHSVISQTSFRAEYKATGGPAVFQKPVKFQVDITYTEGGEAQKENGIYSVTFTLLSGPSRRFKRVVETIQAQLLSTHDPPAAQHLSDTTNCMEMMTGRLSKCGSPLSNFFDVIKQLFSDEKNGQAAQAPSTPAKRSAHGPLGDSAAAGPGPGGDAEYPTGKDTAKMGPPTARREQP

[6] = biological target: MAP kinase-activated protein kinase 2 (Homo sapiens) (UniProt P49137); experiment: Inhibition of recombinant human N-terminal GST/C-terminal Myc-tagged MAPKAPK2 (46 to 400 residues) expressed in Escherichia coli assessed as remaining activity at 1 uM using KKLNRTLSVA as substrate incubated for 30 mins in presence of [gamma-33P]ATP by filter binding method relative to control; how it was run: as §1
Sequence of MAP kinase-activated protein kinase 2 (Homo sapiens) (P49137 whole entry, looked up, the tested form may be a part): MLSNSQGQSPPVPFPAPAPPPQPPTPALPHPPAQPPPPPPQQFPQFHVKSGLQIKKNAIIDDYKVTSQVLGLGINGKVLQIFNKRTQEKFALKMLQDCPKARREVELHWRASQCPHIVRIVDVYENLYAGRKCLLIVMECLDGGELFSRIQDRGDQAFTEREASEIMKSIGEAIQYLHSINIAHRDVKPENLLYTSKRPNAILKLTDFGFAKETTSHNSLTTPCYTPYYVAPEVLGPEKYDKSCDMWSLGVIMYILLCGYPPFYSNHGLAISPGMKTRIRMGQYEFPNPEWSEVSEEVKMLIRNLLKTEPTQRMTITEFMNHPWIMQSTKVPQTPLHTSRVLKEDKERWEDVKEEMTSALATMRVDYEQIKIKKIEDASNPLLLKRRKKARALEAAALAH

[7] = biological target: MAP kinase-interacting serine/threonine-protein kinase 2 (Homo sapiens) (UniProt Q9HBH9); experiment: Inhibition of recombinant human N-terminal GST/C-terminal His6-tagged MNK2alpha (2 to 465 residues) expressed in Escherichia coli assessed as remaining activity at 1 uM using eIF4E as substrate incubated for 30 mins in presence of [gamma-33P]ATP by filter binding method relative to control; how it was run: as §1
Sequence of MAP kinase-interacting serine/threonine-protein kinase 2 (Homo sapiens) (Q9HBH9 whole entry, looked up, the tested form may be a part): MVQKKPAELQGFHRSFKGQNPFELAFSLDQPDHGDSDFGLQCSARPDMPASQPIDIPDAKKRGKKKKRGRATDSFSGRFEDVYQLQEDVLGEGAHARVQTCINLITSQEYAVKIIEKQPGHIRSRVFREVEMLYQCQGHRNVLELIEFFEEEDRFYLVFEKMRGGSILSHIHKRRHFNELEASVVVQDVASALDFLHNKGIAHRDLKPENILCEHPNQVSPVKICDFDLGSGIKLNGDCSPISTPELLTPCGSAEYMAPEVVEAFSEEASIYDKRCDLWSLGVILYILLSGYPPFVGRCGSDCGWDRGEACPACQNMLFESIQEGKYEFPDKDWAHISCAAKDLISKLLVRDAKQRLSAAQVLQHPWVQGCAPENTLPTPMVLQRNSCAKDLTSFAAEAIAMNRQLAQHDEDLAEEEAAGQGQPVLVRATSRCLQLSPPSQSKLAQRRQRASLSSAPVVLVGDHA

[8] = biological target: T1, NUAK family SNF1-like kinase 1 (Homo sapiens) (UniProt O60285); experiment: Inhibition of NUAK1 in HEK293 cells assessed as reduction in MYPT1 phosphorylation at Ser445 residue incubated for 16 hrs by immunoblot analysis; type: cell-based; conditions: dose 3-10 µM
T1 sequence (whole entry): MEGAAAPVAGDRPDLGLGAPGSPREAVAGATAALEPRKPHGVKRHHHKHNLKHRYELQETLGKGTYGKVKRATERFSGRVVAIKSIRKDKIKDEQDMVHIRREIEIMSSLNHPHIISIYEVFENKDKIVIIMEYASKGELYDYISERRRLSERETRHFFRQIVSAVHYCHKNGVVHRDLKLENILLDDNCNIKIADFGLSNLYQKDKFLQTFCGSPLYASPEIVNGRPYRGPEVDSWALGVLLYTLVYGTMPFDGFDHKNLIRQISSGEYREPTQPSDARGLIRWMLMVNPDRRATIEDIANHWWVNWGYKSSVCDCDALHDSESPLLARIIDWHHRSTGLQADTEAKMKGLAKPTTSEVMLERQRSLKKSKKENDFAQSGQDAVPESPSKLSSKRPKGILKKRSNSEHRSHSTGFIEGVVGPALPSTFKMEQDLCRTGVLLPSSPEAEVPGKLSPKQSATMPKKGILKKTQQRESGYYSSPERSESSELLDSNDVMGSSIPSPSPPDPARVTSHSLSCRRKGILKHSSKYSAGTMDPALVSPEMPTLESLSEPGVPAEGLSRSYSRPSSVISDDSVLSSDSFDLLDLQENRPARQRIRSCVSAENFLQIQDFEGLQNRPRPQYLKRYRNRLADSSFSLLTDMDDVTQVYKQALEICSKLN
How it was run: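 HEK-293 cells exposed to inhibitor or DMSO for 16 h; medium replaced by EDTA-PBS dissociation buffer with the same inhibitor concentration to induce detachment (gentle tapping, 70 g, 3 min); cells lysed at once; MYPT1 immunoprecipitated from 0.5 mg lysate, blotted for p-Ser445 and total MYPT1; repeated three times.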

[9] = biological target: Mitogen-activated protein kinase kinase kinase 11 (Homo sapiens) (UniProt Q16584); experiment: Inhibition of recombinant human N-terminal GST-tagged MLK3 (96 to 386 residues) expressed in baculovirus infected Sf21 cells assessed as remaining activity at 1 uM using MBP as substrate incubated for 30 mins in presence of [gamma-33P]ATP by filter binding method relative to control; how it was run: as §1
Sequence of Mitogen-activated protein kinase kinase kinase 11 (Homo sapiens) (Q16584 whole entry, looked up, the tested form may be a part): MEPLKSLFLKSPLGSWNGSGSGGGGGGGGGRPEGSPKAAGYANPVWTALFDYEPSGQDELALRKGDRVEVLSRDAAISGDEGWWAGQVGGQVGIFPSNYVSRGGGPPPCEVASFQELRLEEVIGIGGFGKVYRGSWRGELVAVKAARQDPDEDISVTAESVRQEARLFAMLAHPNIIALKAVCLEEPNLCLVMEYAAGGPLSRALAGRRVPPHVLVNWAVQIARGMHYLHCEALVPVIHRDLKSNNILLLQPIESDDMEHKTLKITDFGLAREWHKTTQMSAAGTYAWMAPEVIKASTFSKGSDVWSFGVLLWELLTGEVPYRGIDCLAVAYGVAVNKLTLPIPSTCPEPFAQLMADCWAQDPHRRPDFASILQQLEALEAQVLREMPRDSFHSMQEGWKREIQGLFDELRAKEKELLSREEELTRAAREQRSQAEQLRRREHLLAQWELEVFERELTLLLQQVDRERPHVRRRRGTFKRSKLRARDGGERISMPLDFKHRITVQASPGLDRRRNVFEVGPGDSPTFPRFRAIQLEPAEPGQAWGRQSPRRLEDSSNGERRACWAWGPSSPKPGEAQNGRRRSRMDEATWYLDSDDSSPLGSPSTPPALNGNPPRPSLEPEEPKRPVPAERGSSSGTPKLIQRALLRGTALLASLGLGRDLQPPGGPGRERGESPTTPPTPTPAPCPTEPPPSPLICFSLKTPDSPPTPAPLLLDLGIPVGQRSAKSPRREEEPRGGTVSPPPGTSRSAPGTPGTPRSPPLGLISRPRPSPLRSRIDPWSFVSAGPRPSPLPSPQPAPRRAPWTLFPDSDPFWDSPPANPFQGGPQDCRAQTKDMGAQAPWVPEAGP

[10] = biological target: T1, NUAK family SNF1-like kinase 1 (Homo sapiens); experiment: Inhibition of NUAK1 (unknown origin) expressed in HEK293 cells assessed as reduction in MYPT1 phosphorylation at Ser445 residue at 30 uM incubated for 16 hrs by immunoblot analysis; type: cell-based
How it was run: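 HEK-293 Flp/In T-Rex cells stably expressing HA–NUAK1 or HA–NUAK1[A195T] (doxycycline 0.1 μg/ml, 16–24 h to induce) treated with inhibitor 16 h, then detached in EDTA-PBS dissociation buffer containing the same inhibitor concentration, tapped and spun 70 g 3 min; lysed, endogenous MYPT1 immunoprecipitated from 0.5 mg lysate and immunoblotted for p-Ser445 and total MYPT1; three separate experiments.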

[11] = biological target: T1, NUAK family SNF1-like kinase 1 (Homo sapiens); experiment: Inhibition of NUAK1 in human U2OS cells assessed as reduction in MYPT1 phosphorylation at Ser445 residues at 10 uM after 16 hrs by immunoblot analysis; type: cell-based; how it was run: as §3

## CCC(=O)Nc1cccc(Oc2nc(Nc3ccc(N4CCN(C)CC4)cc3OC)ncc2Cl)c1
[1]
  Activity: 77%
[2]
  Activity: 84%
[3]
  Activity: 84%
MEF
  inhibition: Active
[4]
  Activity: 96%
[5]
  Activity: 75%
[6]
  Activity: 82%
[7]
  Activity: 84%
[8]
  inhibition: Dose-Dependent Effect
[9]
  Activity: 73%
[10]
  inhibition: Active
[11]
  inhibition: Active
